Values after ≈ are worked out from the molar mass of the structure shown.
Assays:
[1] = test system: Enterovirus C; assay: Antiviral activity against polio 1 virus infected HeLa cell lines.; type: functional
Summary of the method: (§1)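 Vero (African green monkey kidney), HeLa (human epithelial) or HEL (human embryonic lung) cell monolayers infected with the virus. Readout is the minimum inhibitory concentration that reduces virus-induced cytopathicity by 50%. Values are averages of at least two separate experiments.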

[2] = test system: Semliki Forest virus; assay: Antiviral activity against Semliki forest virus infected Vero cell lines.; type: functional; summary of the method: as §1
[3] = test system: Vaccinia virus; assay: Antiviral activity against vaccinia virus infected HEF cell lines.; type: functional; details: Orthopoxvirus vaccinia
Summary of the method: (§2)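 Human embryonic fibroblasts, from embryonic lung or embryonic skin-muscle, infected with the virus. Endpoint is the minimum inhibitory concentration that reduces virus-induced cytopathicity by 50%. Values are averages of at least two separate experiments.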

[4] = test system: Sindbis virus; assay: Antiviral activity against sindbis virus infected Vero cell lines.; type: functional; summary of the method: as §1
[5] = test system: Vesicular stomatitis virus; assay: Antiviral activity against vesicular stomatitis virus infected HEF cell lines.; type: functional; summary of the method: as §2
[6] = test system: Human alphaherpesvirus 3; assay: Antiviral activity against TK+VZV virus infected HEL cell lines.; type: functional; summary of the method: as §1
[7] = test system: MDCK; assay: Antiviral activity of compound was tested against morphology virus infec+ted MDCK cell lines.; type: functional; details: Canis lupus familiaris
[8] = Antiviral activity against influenza A,H2N2 virus infected MDCK cell lines.; type: functional
[9] = test system: Human immunodeficiency virus 2; assay: Antiviral activity against HIV-2 virus infected CEM cell lines.; type: functional, CCRF-CEM
[10] = test system: Human alphaherpesvirus 1; assay: Antiviral activity against TK-HSV-1 virus infected HEF cell lines.; type: functional; summary of the method: as §2
[11] = test system: Vesicular stomatitis virus; assay: Antiviral activity against vesicular stomatitis virus infected HeLa cell lines.; type: functional; summary of the method: as §1
[12] = test system: Coxsackievirus B4; assay: Antiviral activity against Coxsackie B4 virus infected vero cell lines.; type: functional; details: Enterovirus B; summary of the method: as §1
[13] = test system: Human alphaherpesvirus 2; assay: Antiviral activity against HSV-2 virus infected HEF cell lines.; type: functional; summary of the method: as §2
[14] = test system: HEL; assay: Inhibition of HEL cell proliferation.; type: functional; details: Homo sapiens
Summary of the method: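 Human embryonic lung fibroblasts were used for the proliferation assay. The value is the concentration that reduces cell proliferation by 50%, averaged from at least two separate experiments.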

[15] = test system: Vero; assay: Effects on cell morphology of Vero cell lines.; type: functional; details: Chlorocebus sabaeus
Summary of the method: (§3)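 HeLa (human epithelial) or Vero (African green monkey kidney) cells were examined under the microscope for changes in normal morphology. The value is the minimum concentration causing a detectable alteration, averaged from at least two separate experiments.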

[16] = test system: HEF; assay: Effects on cell morphology of HEF cell lines.; type: functional; details: Homo sapiens
Summary of the method: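 Human embryonic skin-muscle fibroblasts were examined under the microscope for changes in normal cell morphology. The value is the minimum concentration causing a microscopically detectable alteration, averaged from at least two separate experiments.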

[17] = test system: Mammalian orthoreovirus 1; assay: Antiviral activity against Reo 1 virus infected vero cell lines.; type: functional; summary of the method: as §1
[18] = Antiviral activity against influenza A,H3N2 virus infected MDCK cell lines.; type: functional
[19] = test system: Human alphaherpesvirus 3; assay: Antiviral activity against TK-VZV virus infected HEL cell lines.; type: functional; summary of the method: as §1
[20] = test system: Human alphaherpesvirus 1; assay: Antiviral activity against HSV-1 virus infected HEF cell lines.; type: functional; summary of the method: as §2
[21] = test system: MDCK; assay: Antiviral activity tested against influenza A,H1N1 virus infected MDCK cell lines.; type: functional; details: Canis lupus familiaris
[22] = test system: Coxsackievirus B4; assay: Antiviral activity against Coxsackie B4 virus infected HeLa cell lines.; type: functional; details: Enterovirus B; summary of the method: as §1
[23] = test system: CCRF-CEM; assay: Cytotoxicity against CEM cell lines.; type: functional; details: Homo sapiens
[24] = test system: Human respirovirus 3; assay: Antiviral activity against parainfluenza 3 virus infected Vero cell lines.; type: functional; summary of the method: as §1
[25] = test system: Human immunodeficiency virus 1; assay: Antiviral activity against HIV-1 virus infected CEM cell lines.; type: functional, CCRF-CEM
[26] = test system: Human betaherpesvirus 5; assay: Antiviral activity against HCMV virus infected HEL cell lines.; type: functional; summary of the method: as §1
[27] = test system: HeLa; assay: Effects on cell morphology of HeLa cell lines.; type: functional; details: Homo sapiens; summary of the method: as §3
[28] = test system: Influenza B virus; assay: Antiviral activity against influenza B virus infected MDCK cell lines.; type: functional

In the case of `C1COCC2(N1)C1CC3CC(C1)CC2C3` (stereo not given), the MIC50 [1] is reported as over 400 µg/mL, the MIC50 [2] is reported as over 400 µg/mL and the MIC50 [3] is reported as over 200 µg/mL. The MIC50 [4] was over 400 µg/mL, the MIC50 [5] was over 200 µg/mL and the MIC50 [6] was over 50 µg/mL. For the same molecule, the MIC50 [7] was over 250 µg/mL, the MIC50 [8] was 1.7 µg/mL (≈ 8.2 µM) and the MIC50 [9] was over 200 µg/mL. The MIC50 [10] was over 200 µg/mL, the MIC50 [11] was over 400 µg/mL and the MIC50 [12] was over 400 µg/mL. The MIC50 [13] was over 200 µg/mL, the MIC50 [14] was over 50 µg/mL and the MIC50 [15] was over 400 µg/mL. For the same molecule, the MIC50 [16] was over 200 µg/mL, the MIC50 [17] was over 400 µg/mL and the MIC50 [18] was 13 µg/mL (≈ 62.7 µM). It also gave an MIC50 [19] of over 50 µg/mL, an MIC50 [20] of over 200 µg/mL and an MIC50 [21] of 29 µg/mL (≈ 140 µM). The MIC50 [22] was over 400 µg/mL, the MIC50 [23] was over 200 µg/mL and the MIC50 [24] was over 400 µg/mL. For the same molecule, the MIC50 [25] was 158 µg/mL (≈ 762 µM), the MIC50 [26] was over 50 µg/mL and the MIC50 [27] was over 400 µg/mL. The MIC50 [28] was 20 µg/mL (≈ 96.5 µM).

`CCCCN1CCCC1C12CC3CC(CC(C3)C1)C2` (stereo not given) gave an MIC50 [1] of over 100 µg/mL, an MIC50 [2] of over 100 µg/mL and an MIC50 [3] of over 40 µg/mL. For the same molecule, the MIC50 [4] was over 100 µg/mL, the MIC50 [5] was over 40 µg/mL and the MIC50 [6] was over 50 µg/mL. It also gave an MIC50 [7] of 250 µg/mL (≈ 956 µM), an MIC50 [8] of 44.5 µg/mL (≈ 170 µM) and an MIC50 [9] of over 40 µg/mL. It also gave an MIC50 [10] of over 40 µg/mL, an MIC50 [11] of over 100 µg/mL and an MIC50 [12] of over 100 µg/mL. The MIC50 [13] was over 40 µg/mL, the MIC50 [14] was over 50 µg/mL and the MIC50 [15] was over 200 µg/mL. For the same molecule, the MIC50 [16] was 100 µg/mL (≈ 382 µM), the MIC50 [17] was over 100 µg/mL and the MIC50 [18] was over 100 µg/mL. For the same molecule, the MIC50 [19] was over 20 µg/mL, the MIC50 [20] was over 40 µg/mL and the MIC50 [21] was 4 µg/mL (≈ 15.3 µM). For the same molecule, the MIC50 [22] was over 100 µg/mL, the MIC50 [23] was 74 µg/mL (≈ 283 µM) and the MIC50 [24] was over 100 µg/mL. The MIC50 [25] was over 40 µg/mL, the MIC50 [26] was over 50 µg/mL and the MIC50 [27] was 200 µg/mL (≈ 765 µM). For the same molecule, the MIC50 [28] was over 80 µg/mL.

Molecule `NC1(C23CC4CC(CC(C4)C2)C3)CCCC1` has an MIC50 [1] of over 40 µg/mL, an MIC50 [2] of over 10 µg/mL and an MIC50 [3] of over 10 µg/mL. It also gave an MIC50 [4] of over 10 µg/mL, an MIC50 [5] of over 10 µg/mL and an MIC50 [6] of over 20 µg/mL. It also gave an MIC50 [7] of over 250 µg/mL, an MIC50 [8] of 2.5 µg/mL (≈ 11.4 µM) and an MIC50 [9] of over 8 µg/mL. It also gave an MIC50 [10] of over 10 µg/mL, an MIC50 [11] of over 40 µg/mL and an MIC50 [12] of over 10 µg/mL. It also gave an MIC50 [13] of over 10 µg/mL, an MIC50 [14] of over 50 µg/mL and an MIC50 [15] of over 400 µg/mL. It also gave an MIC50 [16] of 40 µg/mL (≈ 182 µM), an MIC50 [17] of over 10 µg/mL and an MIC50 [18] of 6 µg/mL (≈ 27.4 µM). For the same molecule, the MIC50 [19] was over 20 µg/mL, the MIC50 [20] was over 10 µg/mL and the MIC50 [21] was over 64 µg/mL. It also gave an MIC50 [22] of over 40 µg/mL, an MIC50 [23] of 18 µg/mL (≈ 82.1 µM) and an MIC50 [24] of over 10 µg/mL. The MIC50 [25] was over 8 µg/mL, the MIC50 [26] was over 20 µg/mL and the MIC50 [27] was 100 µg/mL (≈ 456 µM). It also gave an MIC50 [28] of 20 µg/mL (≈ 91.2 µM).

Work on `NC12CC3CC(CC(C3)C1)C2` [AMANTADINE] yielded an MIC50 [7] of over 250 µg/mL, an MIC50 [8] of 0.8 µg/mL (≈ 5.29 µM) and an MIC50 [21] of 48 µg/mL (≈ 317 µM).

In the case of `Nc1nc2c(ncn2COC(CO)CO)c(=O)[nH]1` [GANCICLOVIR], the MIC50 [3] is reported as over 100 µg/mL, the MIC50 [5] is reported as over 100 µg/mL and the MIC50 [10] is reported as 0.02 µg/mL (≈ 0.0784 µM). The MIC50 [13] was 0.002 µg/mL (≈ 0.00784 µM), the MIC50 [16] was over 100 µg/mL and the MIC50 [20] was over 200 µg/mL. For the same molecule, the MIC50 [26] was 0.7 µg/mL (≈ 2.74 µM).

`NC(=O)c1ncn([C@@H]2O[C@H](CO)[C@@H](O)[C@H]2O)n1` [RIBAVIRIN] showed an MIC50 [1] of 20 µg/mL (≈ 81.9 µM), an MIC50 [2] of over 400 µg/mL and an MIC50 [3] of 20 µg/mL (≈ 81.9 µM). It also gave an MIC50 [4] of over 400 µg/mL, an MIC50 [5] of 20 µg/mL (≈ 81.9 µM) and an MIC50 [7] of over 250 µg/mL. It also gave an MIC50 [8] of 48.7 µg/mL (≈ 199 µM), an MIC50 [10] of over 200 µg/mL and an MIC50 [11] of 20 µg/mL (≈ 81.9 µM). It also gave an MIC50 [12] of over 400 µg/mL, an MIC50 [13] of over 200 µg/mL and an MIC50 [15] of over 400 µg/mL. For the same molecule, the MIC50 [16] was 400 µg/mL (≈ 1640 µM), the MIC50 [17] was 70 µg/mL (≈ 287 µM) and the MIC50 [18] was 5.6 µg/mL (≈ 22.9 µM). The MIC50 [20] was over 200 µg/mL, the MIC50 [21] was 19 µg/mL (≈ 77.8 µM) and the MIC50 [22] was 10 µg/mL (≈ 40.9 µM). The MIC50 [24] was 150 µg/mL (≈ 614 µM), the MIC50 [27] was over 400 µg/mL and the MIC50 [28] was 2.4 µg/mL (≈ 9.83 µM).

With `CC(N)C12CC3CC(CC(C3)C1)C2` (stereo not given) [RIMANTADINE] the MIC50 [7] was 250 µg/mL (≈ 1390 µM), the MIC50 [8] was under 0.14 µg/mL and the MIC50 [18] was over 12 µg/mL. The MIC50 [21] was 28 µg/mL (≈ 156 µM) and the MIC50 [28] was over 20 µg/mL.
